Compound activity from PubChem.
ZTA DNA inh – counter-screen for EBNA-1 inhibitors: inhibitors of Epstein-Barr virus ZTA; P03206; ZTA-DNA binding, fluorescence polarization; inhibition, % at 11 µM; 0.15% of 320,000 active; AID 2234; in the data active = inhibition above about 33%
EBNA-1 inhibitor – blocks EBNA-1 binding to DNA | 0.34% of 300,000 active | inhibition, % at 14.8 µM | EBNA-1 DNA binding, fluorescence polarization | AID 1950; in the data active = inhibition above about 28%
MLLE-PAM2 inh – inhibitors of microRNA-mediated deadenylation, human PABP1 MLLE binding. AID 588489. P11940. inhibition, % at 20 µM. GST-MLLE / FITC-PAM2 fluorescence polarization. 0.36% of 360,000 active; in the data active = inhibition above about 35%, passing the limit was not always enough;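 also: plate controls were DMSO wells with GST-MLLE for no effect and wells lacking GST-MLLE protein for full effect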
Target sequence (P11940 whole entry, looked up): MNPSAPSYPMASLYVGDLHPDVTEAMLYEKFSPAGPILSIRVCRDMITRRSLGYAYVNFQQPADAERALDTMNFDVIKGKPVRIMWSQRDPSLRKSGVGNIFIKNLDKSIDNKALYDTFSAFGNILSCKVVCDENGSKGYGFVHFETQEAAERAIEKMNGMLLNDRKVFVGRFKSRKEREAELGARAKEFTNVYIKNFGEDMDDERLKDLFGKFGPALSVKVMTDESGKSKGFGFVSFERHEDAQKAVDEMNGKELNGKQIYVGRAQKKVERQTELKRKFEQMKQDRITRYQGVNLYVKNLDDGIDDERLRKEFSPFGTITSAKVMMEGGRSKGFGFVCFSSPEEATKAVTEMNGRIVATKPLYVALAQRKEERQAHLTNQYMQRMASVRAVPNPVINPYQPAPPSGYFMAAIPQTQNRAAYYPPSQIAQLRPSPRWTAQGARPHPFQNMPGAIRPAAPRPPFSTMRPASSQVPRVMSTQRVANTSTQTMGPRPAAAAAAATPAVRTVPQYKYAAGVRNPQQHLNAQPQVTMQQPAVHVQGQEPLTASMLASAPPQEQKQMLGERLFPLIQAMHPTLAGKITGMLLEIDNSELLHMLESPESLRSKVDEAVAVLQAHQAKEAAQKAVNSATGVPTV
PABP FP inh – PABP-poly(A) binding inhibition; inhibition, % at 35 µM; PABP-poly(A) RNA binding, fluorescence polarization; 1% of 290,000 active;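 also: calls also rest on retests at 20 µM and on dose response follow-up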
eIF4H FP inh – inhibitors of RNA binding by human eIF4H; 0.94% of 290,000 active; eIF4H fluorescence polarization binding assay; inhibition, % at 35 µM; Q15056;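 also: calls also rest on retests at 20 µM and on dose response follow-up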
NS3 helicase inh – inhibitors of Hepatitis C virus NS3 helicase; NS3 helicase DNA unwinding, Cy5 molecular beacon fluorescence; inhibition, % at 10.9 µM; 0.56% of 290,000 active;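 active = inhibition above the mean of all tested compounds plus 3 SD, set per campaign, cut at about 35% in these data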;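 also: 0% = DMSO wells and 100% = thioflavine S control wells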
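System: HCV NS3 helicase fragment; control set: DMSO and thioflavine S; technique: Cy5 fluorescence at 0 and 60 min, beacon hairpin quenching; reagent: beacon DNA duplex substrate plus ATP; replicates: singlicate; schedule: 1 h reaction at 25 °C, ATP-initiated; medium: MOPS buffer pH 6.5 with MgCl2, DTT, Tween20, BSA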
* hit, by the source's call; i = inactive; ? = inconclusive; . = no result shown; + = active, no number. Most compounds without a hit are left out; they make up all but 2.1% or so of the library. Unless noted, no rule for the calls is given here.

SMILES | ZTA DNA inh | EBNA-1 inhibitor | MLLE-PAM2 inh | PABP FP inh | eIF4H FP inh | NS3 helicase inh
CC(C)c1ccc(C2C3CSCC=C3C(C#N)=C(N)C2(C#N)C#N)cc1 (configuration not stated) | -16 | 2 | . | 120* | 128* | 8
Cc1cccc2c1N(C(=O)c1ccco1)C(C)(C)c1ssc(=S)c1-2 | 7 | 4 | -2 | -4 | 4 | -1
Cc1ccc(SCC(=O)NCCN2C(=O)CSC2=O)cc1C | 12 | 1 | -10 | 3 | -7 | 2
OC1C2CN3CCN(C2)CC1(Cc1ccccc1)C3 (configuration not stated) | -9 | -3 | -1 | 2 | -10 | 5
Cc1cc2ccccc2n1CCNC(=O)C1CC1 | -3 | 5 | 20 | 50* | 112 | -21
COc1ccc(C(=O)Oc2ccc[nH]c2=O)cc1 | -17 | -14 | -11 | 13 | 8 | 2
CCOC(=O)CSc1c(-c2ccccc2)c2cc(Cl)ccc2[nH]c1=O | -13 | 0 | 5 | 60 | + | -2
O=C1C=C(C2OC(CO)C(O)C2O)C(=O)N1 (configuration not stated) | . | . | 43* | . | . | .
CCCN1CCN(S(=O)(=O)c2cn(C)nc2C)CC1 | 4 | -12 | 36 | 38* | 69 | -4
N=c1c(C(=O)NCc2ccco2)cc2c(=O)n3ccccc3nc2n1CCc1ccccc1 | -14 | 3 | -10 | 60* | 59* | -5
CCc1ccc(C(O)(C(C)C)C(CN2CCOCC2)c2ccccc2)cc1 (configuration not stated) | . | . | 6 | 15 | -5 | -27
COC(=O)COc1ccc(C2Nc3c(Cl)ccc(C(=O)O)c3C3C=CCC32)cc1 (configuration not stated) | 10 | 4 | 28 | + | 78 | 23
O=C(CCc1nc2ccccc2c(=O)[nH]1)N1CCN(S(=O)(=O)c2cccc([N+](=O)[O-])c2)CC1 | 5 | -1 | -4 | . | . | .
COc1ccc(NC(=O)/C=C/c2c(Cl)nc3ccccn23)cc1 | 5 | 3 | -13 | 76* | 1.5* | 12
NS(=O)(=O)c1ccc(CNC(=O)/C=C/c2ccco2)cc1 | 6 | 8 | -3 | 26 | 79* | 28
CCc1c(O)nc(SCC(=O)Nc2ccccc2OC)n(-c2ccccc2C)c1=O | -13 | -12 | 46* | . | . | 28
COc1ccc(-c2csc(NC(=S)NC(=O)/C=C/c3ccco3)n2)cc1OC | 6 | 6 | 25 | 10* | 89* | 5
O=C(O)c1ccc(Nc2cc(Cl)c3nonc3c2[N+](=O)[O-])cc1 | 0 | 1 | 39* | 0 | 1 | 18
O=S(=O)(c1cccs1)N1CN(Cc2cccs2)c2nc3ccccc3nc21 | 9 | 9 | -13 | -5 | 0 | -5
COc1ccc(NS(=O)(=O)c2ccc(F)c(Cl)c2)cn1 | -13 | -9 | 47* | ? | ? | 10
CCOc1ccc(/C=N/Nc2ccc(Cl)nn2)c(O)c1 | 8 | -9 | -16 | 6 | 0 | 11
COc1cc(CC2COC(c3ccc(O)c(OC)c3)C2COC(C)=O)ccc1O (configuration not stated) | -6 | -11 | 1 | 55* | 90* | .
O=C(CSC1=NC2(CCCCC2)N=C1c1ccccc1)Nc1ccc2c(c1)OCCO2 | 15 | -8 | 46* | ? | ? | 8
CCCCCOc1ccc(C(=O)NCCC(=O)NCCCC(=O)OCC)cc1 | -7 | 5 | -2 | 3 | 12 | -4
CCc1cc(SC#N)cc(C)c1NC(=O)CCl | 13 | -3 | 40* | 0 | -4 | 2
SMILES | ZTA DNA inh | EBNA-1 inhibitor | MLLE-PAM2 inh | PABP FP inh | eIF4H FP inh | NS3 helicase inh
CC1=NN(C(=O)c2ccccc2-n2cccc2)C(O)(C(F)(F)F)C1 (configuration not stated) | 1 | -3 | -8 | 13* | 54* | 29
N#CCSc1ncnc2sc3c(c12)CCC3 | -11 | -11 | -21 | 20 | 7 | 1
O=C(Oc1ccc[nH]c1=O)c1cc([N+](=O)[O-])cc([N+](=O)[O-])c1 | -16 | -14 | -5 | 30* | 50 | 2
CC[n+]1c(/C=C/Nc2ccccc2)sc2ccccc21 | -13 | -11 | -105 | 50* | -1 | 5
O=C(Nc1ccccc1N1CCN(C(=O)c2ccccc2)CC1)c1cc2ccccc2o1 | 6 | 0 | -7 | 2 | 9 | 2
O=C(Nc1cccc(NC(=O)c2cccc([N+](=O)[O-])c2)n1)c1cccc([N+](=O)[O-])c1 | -12 | -17 | 7 | 4 | -5 | 0
CCCCOC(=O)Nc1ccc(S(=O)(=O)Nc2ccc([N+](=O)[O-])cc2)cc1 | 0 | 10 | -3 | 1.3* | 90 | -3
CCOC(=O)CC(NS(=O)(=O)c1ccc(NC(C)=O)cc1)c1ccc(OCC)cc1 (configuration not stated) | -11 | -17 | -5 | 0 | -5 | 11
Cc1ccc2c(c1)c(C)cc(=O)n2CCC(=O)O | -11 | -13 | 8 | 10 | 88* | 5
C/C(=N\NC(=O)c1ccccc1O)c1cccc(NC(=O)c2ccccc2)c1 | 3 | -10 | 9 | 15 | 5 | 6
CCCCC1=CC2=CC(=O)C(C)(OC(=O)CC)C(=O)C2=CN1c1ccccc1 (configuration not stated) | 5 | 5 | 3 | 45* | 83 | .
CCc1nc2oc3cc(OC)ccc3c(=O)c2c(=O)n1Cc1ccco1 | 16 | 11 | -67 | 71* | 52* | 6
O=C(NCC1CCCN(C(=O)c2cscn2)C1)c1ccc(-c2ccccc2)cc1 (configuration not stated) | 8 | 11 | 17 | 1 | 0 | 3
CN1/C(=C\C(=O)CSc2nnc(NCc3ccccc3)s2)C(C)(C)c2ccccc21 | 3 | -11 | -56 | + | 69* | -15
CC(C(=O)O)N1C(=O)/C(=C/c2cccn2C)SC1=S (configuration not stated) | 1 | 4 | -135 | + | 93 | 15
COc1cccc(CN2CCN(Cc3ccc4c(NC(C)=O)cccc4n3)CC2CCO)c1 (configuration not stated) | -9 | -6 | -3 | 5 | 6 | 3
COc1ccc(C2c3sc(=O)[nH]c3SC3C(=O)N(c4ccccc4)C(=O)C32)cc1 (configuration not stated) | 8 | 3 | 26 | -8 | 66* | 9
Cc1ccccc1CC1(CO)CCCN(C(=O)CCN2CCCO2)C1 (configuration not stated) | 21 | 2 | -1 | -8 | 14 | -4
N#CC(C#N)=Cc1cccn1-c1ccc(S(N)(=O)=O)cc1 | -2 | 4 | 9 | 54* | 0.5* | 3
COC1=CC(=NCl)C=CC1=NCl | . | . | 41* | . | . | .
COCCOC(=O)C1=C(C)NC(=O)NC1c1c(Cl)nc2c(C)cccn2c1=O (configuration not stated) | 1 | -2 | . | 6 | 25 | -7
